Holding throughout (format): functional
The target in series [1] is Lanosterol 14-alpha demethylase (Candida albicans (strain SC5314 / ATCC MYA-2876) (Yeast), UniProt P10613). Briefly: Anticandida activity- (MIC90 compound) / (MIC90 bifonazole).
Series [2] relates to Candida albicans. The experiment in a line: IIn vitro antifungal activity against 40 strains of Candida albicans at pH 5.8; (percent of resistant species at 256 ug/mL). In a few lines: (§1)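 Broth serial-dilution test in Sabouraud broth at pH 7.2 or 5.8, against 40 fresh clinical C. albicans isolates from hospitalized patients. Inocula were 10³/mL, pre-grown 18 h at 37 °C in Sabouraud dextrose broth. Compound from a DMSO/water stock was twofold-diluted over 0.25–256 µg/mL. Visible growth was read at 24 h, 37 °C.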

In series [3] the test system is Candida. Briefly: In vitro antifungal activity against 40 strains at pH 5.8,(percent of resistant species at 256 ug/mL). The method, boiled down: as §1
Series [4] has as its system Candida albicans. Briefly: In vitro antifungal activity against 40 strains of Candida albicans at pH 5.8. In a few lines: (§2)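 Broth serial-dilution MIC against 40 clinical C. albicans isolates from hospitalized patients, grown in Sabouraud broth at pH 7.2 or 5.8. Cells were pre-grown 18 h at 37 °C, inoculated at 10³/mL, and read at 24 h, 37 °C. Doubling dilutions ran 0.25–256 μg/mL from a DMSO/water solution. MIC was the lowest concentration with no visible growth against a DMSO/water blank.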

In series [5] the test system is Candida albicans. Briefly: In vitro antifungal activity against 40 strains of Candida albicans at pH 5.8; (range is from 1 to 16). In a few lines: as §2
Series [6] deals with Candida. Briefly: Tested In vitro for antifungal activity against Candida species. at pH 7.2; (range is from 4 to 32). In a few lines: (§3)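 Liquid serial-dilution MIC against 3 freshly isolated clinical Candida strains (two C. glabrata, one C. krusei) in Sabouraud broth at pH 7.2 or 5.8. Inoculum was 10³/mL after 18 h pre-culture at 37 °C, read at 24 h, 37 °C. Range was 0.25–256 μg/mL. Endpoint was no visible growth versus a DMSO/water blank.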

Series [7] relates to Candida. Briefly: Tested in vitro for antifungal activity against Candida species. at pH 5.8. The method, boiled down:
as §3

Series [8] relates to Candida albicans. The experiment in a line: In vitro antifungal activity against 40 strains of Candida albicans at pH 7.2. In a few lines: as §2
Series [9] concerns Candida. Briefly: Tested In vitro for antifungal activity against Candida species. at pH 7.2. The method, boiled down:
as §3

The test system of series [10] is Candida. The experiment in a line: Tested in vitro for antifungal activity against Candida species. at pH 5.8 ( range is from 8 to 16). The method, boiled down: as §3
Series [11] concerns Candida albicans. Briefly: In vitro antifungal activity against 40 strains of Candida albicans at pH 7.2; (percent of resistant species at 256 ug/mL). In a few lines:
as §1

The test system of series [12] is Candida. Briefly: Tested In vitro for antifungal activity against Candida species. at pH 7.2; (percent of resistant species at 256 ug/mL). The method, boiled down: (§4)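 Broth serial-dilution test in Sabouraud broth at pH 7.2 or 5.8, against 3 fresh clinical non-albicans isolates (two C. glabrata, one C. krusei). Inocula were 10³/mL, pre-grown 18 h at 37 °C. Compound was twofold-diluted over 0.25–256 µg/mL and read at 24 h, 37 °C for visible growth.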

In series [13] the test system is Candida albicans. Briefly: In vitro antifungal activity against 40 strains of Candida albicans at pH 7.2; minimum inhibitory concentration (range is from 4 to 64). The method, boiled down:
as §2

For series [14], the system named is Candida albicans. The experiment in a line: In vitro antifungal activity against 40 strains of Candida albicans at pH 5.8; (range is from 0.25 to 32). In a few lines: as §2
For series [15], the system named is Candida. The experiment in a line: Tested In vitro for antifungal activity against Candida species. at pH 7.2; (range is from 8 to 16). The method, boiled down:
as §3

Series [16] relates to Candida. Briefly: Tested in vitro for antifungal activity against Candida species. at pH 5.8; (range is from 4 to 8). In a few lines: as §3
Series [17] relates to Candida albicans. Briefly: IIn vitro antifungal activity against 40 strains of Candida albicans at pH 7.2; minimum inhibitory concentration (range is from 0.5 to 16). In a few lines: as §2
Series [18] deals with Candida. The experiment in a line: Tested in vitro for antifungal activity against Candida species. at pH 5.8 (percent of resistant species at 256 ug/mL). The method, boiled down:
as §4

The MIC is the lowest concentration that inhibits growth of the organism. One may read the MIC50 as the lowest concentration that inhibits either 50% of growth or 50% of the strains tested, depending on the study. The low end stands for higher susceptibility, the high end for lower susceptibility. As a reminder, the MIC90 is the lowest concentration that inhibits either 90% of growth or 90% of the strains tested, depending on the study. Low readings indicate greater potency, high ones weaker potency.

Converted amounts (≈) assume the structure as drawn.

Sequence of Lanosterol 14-alpha demethylase (P10613 whole entry): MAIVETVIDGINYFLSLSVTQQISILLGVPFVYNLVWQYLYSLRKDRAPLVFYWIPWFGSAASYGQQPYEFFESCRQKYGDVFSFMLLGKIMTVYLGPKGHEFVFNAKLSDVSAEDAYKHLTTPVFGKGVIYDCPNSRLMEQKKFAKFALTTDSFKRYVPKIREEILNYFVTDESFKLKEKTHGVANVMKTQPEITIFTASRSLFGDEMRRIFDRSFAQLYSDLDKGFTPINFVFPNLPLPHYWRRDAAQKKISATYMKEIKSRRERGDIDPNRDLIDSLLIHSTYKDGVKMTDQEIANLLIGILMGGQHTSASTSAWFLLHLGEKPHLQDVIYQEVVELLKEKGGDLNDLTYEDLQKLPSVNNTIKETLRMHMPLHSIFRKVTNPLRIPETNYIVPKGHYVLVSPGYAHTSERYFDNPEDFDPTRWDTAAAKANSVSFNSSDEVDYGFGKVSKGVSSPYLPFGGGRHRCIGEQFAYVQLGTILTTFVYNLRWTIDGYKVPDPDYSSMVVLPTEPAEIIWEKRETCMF

For `COc1ccc([C@H](Cc2cccc(F)c2)n2ccnc2)cc1`, in series [1], the Ratio came out at 66. Consider `FC(F)(F)c1ccc(-c2c[nH]cc2[C@@H](c2ccc(Cl)cc2Cl)n2ccnc2)cc1`, for which the Resistance in series [2], in series [3], in [11] and in [12] was 0% throughout. The minimal inhibitory concentration (MIC) in [4] worked out at 4.8 µg/mL (≈ 11 µM); in [7] it was 16 µg/mL (≈ 36.7 µM); in series [8] it was 7.63 µg/mL (≈ 17.5 µM); in series [9], 17.3 µg/mL (≈ 39.7 µM). Moreover, the MIC50 in series [4] was determined as 4 µg/mL (≈ 9.17 µM); in [7], 16 µg/mL (≈ 36.7 µM); in [8] it was 4 µg/mL (≈ 9.17 µM); in [9], 16 µg/mL (≈ 36.7 µM). For the same molecule, the MIC90 in series [4] was determined as 8 µg/mL (≈ 18.3 µM); in series [7], 16 µg/mL (≈ 36.7 µM); in [8], 8 µg/mL (≈ 18.3 µM); in [9], 32 µg/mL (≈ 73.4 µM). Moreover, the Range in series [5] amounted to 16 µg/mL; in series [6] it was 32 µg/mL; in [10], 16 µg/mL; in series [13], 64 µg/mL. Regarding `Fc1ccc(-n2ccc([C@H](c3ccc(Cl)cc3)n3ccnc3)c2)cc1`, the Ratio in series [1] is 1.8. Same read-out and setting: to `COc1ccc(-c2cn(Cc3ccc(Cl)cc3Cl)cc2[C@@H](c2ccccc2)n2ccnc2)cc1` belongs 41. With `CCn1cc(-c2ccc(Cl)cc2)c([C@H](c2ccc(Cl)cc2Cl)n2ccnc2)c1`, the Ratio in [1] is 2.9. In addition, the Resistance in [2], in series [11], in [12] and in series [18] was 0% throughout. Besides, the MIC in series [4] came out at 2.36 µg/mL (≈ 5.48 µM); in [7] it was 5.33 µg/mL (≈ 12.4 µM); in series [8], 3.2 µg/mL (≈ 7.43 µM); in series [9], 13.3 µg/mL (≈ 30.9 µM). For the same molecule, the MIC50 in series [4] is 1 µg/mL (≈ 2.32 µM); in series [7] it was 4 µg/mL (≈ 9.29 µM); in [8] it was 1 µg/mL (≈ 2.32 µM); in series [9], 16 µg/mL (≈ 37.1 µM). The MIC90 is 2 µg/mL (≈ 4.64 µM) in series [4], 8 µg/mL (≈ 18.6 µM) in series [7], 2 µg/mL (≈ 4.64 µM) in series [8] and 16 µg/mL (≈ 37.1 µM) in series [9]. Also, the Range in [14] is 32 µg/mL; in series [15], 16 µg/mL; in series [16], 8 µg/mL; in series [17] it was 16 µg/mL.

Take `Cc1ccc([C@@H](c2ccc(-n3cccc3)cc2)n2ccnc2)cc1`: the Ratio in series [1] was determined as 0.13. On to `Fc1ccc([C@H](c2ccn(-c3ccccc3)c2)n2ccnc2)cc1`, for which, in [1], the Ratio was 2. On the same count and under the same terms, to `Cn1cc(-c2ccc(F)cc2)c([C@@H](c2ccccc2)n2ccnc2)c1` belongs 4; to `Cc1ccc(-c2cn(C)cc2[C@@H](c2ccccc2)n2ccnc2)cc1`, 3.8; to `Cc1ccc(-c2cn(Cc3ccc(Cl)cc3Cl)cc2[C@@H](c2ccccc2)n2ccnc2)cc1`, 42. Still for that read-out and setting: for `Fc1ccc([C@@H](c2ccn(-c3ccc(F)cc3)c2)n2ccnc2)cc1` the value was 1; for `COc1ccc([C@H](Cc2ccccc2Cl)n2ccnc2)cc1`, 63. On to `COc1ccc([C@H](Cc2ccc(Cl)cc2)n2ccnc2)cc1`, for which the Ratio in [1] stood at 4.

As for `c1ccc([C@@H](c2ccc(-n3cccc3)cc2)n2ccnc2)cc1`, the Ratio in [1] was 0.25. Same read-out and setting: to `Clc1ccc([C@@H](c2ccc(-n3cccc3)cc2)n2ccnc2)cc1` belongs 0.5; to `Clc1ccc(Cn2cc(-c3ccccc3)c([C@@H](c3ccccc3)n3ccnc3)c2)c(Cl)c1`, 22; to `Fc1ccc(-n2ccc([C@@H](c3ccccc3)n3ccnc3)c2)cc1`, 4.

For the molecule `Cc1ccc([C@H](c2ccn(-c3ccc(F)cc3)c2)n2ccnc2)cc1`, in series [1], the Ratio came out at 1.9. Same read-out and setting: to `COc1ccc([C@H]([C@@H](Cc2ccc(Cl)cc2Cl)c2ccc(OC)cc2)n2ccnc2)cc1` belongs 21; to `Nc1ccc([C@@H](c2ccccc2)n2ccnc2)cc1`, 2.5; to `Clc1ccc(-c2c[nH]cc2[C@@H](c2ccccc2)n2ccnc2)cc1`, 0.46. The same measure, in the same setting: for `Clc1ccc([C@@H](c2ccn(-c3ccc(Cl)cc3)c2)n2ccnc2)cc1` the value was 3; for `COc1ccc([C@H](Cc2ccc(F)cc2)n2ccnc2)cc1`, 16. Consider `O=[N+]([O-])c1ccc([C@@H](c2ccccc2)n2ccnc2)cc1`, for which the Ratio in series [1] was 2.2. On the same count and under the same terms, for `COc1ccc([C@@H]([C@@H](Cc2ccc(Cl)cc2Cl)c2ccc(Cl)cc2)n2cncn2)cc1` the value was 62; for `COc1ccc([C@H](Cc2ccc(N)cc2)n2ccnc2)cc1`, 2.1. The same measure, in the same setting: to `COc1ccc([C@H](Cc2cccc(-n3cccc3)c2)n2ccnc2)cc1` belongs 58; to `Cn1cc(-c2ccc(Cl)cc2)c([C@@H](c2ccccc2)n2ccnc2)c1`, 0.9; to `Cn1cc(-c2ccccc2)c([C@H](c2ccccc2)n2ccnc2)c1`, 4.

As for `Fc1ccc([C@@H](c2ccn(-c3ccc(Cl)cc3)c2)n2ccnc2)cc1`, the Ratio in series [1] is reported as 1.8. Same read-out and setting: to `COc1ccc([C@H](Cc2ccc(Cl)cc2)n2cnnc2)cc1` belongs 63; to `Cc1ccc([C@H](c2ccn(-c3ccc(Cl)cc3)c2)n2ccnc2)cc1`, 0.89. Still for that read-out and setting: to `Clc1ccc(-n2ccc([C@@H](c3ccccc3)n3ccnc3)c2)cc1` belongs 0.5. On the same count and under the same terms, for `c1ccc([C@H](c2ccn(-c3ccccc3)c2)n2ccnc2)cc1` the value was 4.1. For `Cc1ccc([C@H](c2ccn(-c3ccccc3)c2)n2ccnc2)cc1`, the Ratio in series [1] was found to be 1.

For `Cc1ccc([C@@H](c2ccc(NC(=O)c3ccc(Cl)cc3Cl)cc2)n2ccnc2)cc1`, in series [1], the Ratio is 0.7. Still for that read-out and setting: for `COc1ccc(C[C@@H](c2ccc(OC)cc2)n2cnnc2)cc1` the value was 64; for `COc1ccc([C@H](Cc2ccccc2-n2cccc2)n2ccnc2)cc1`, 7.2; for `COc1ccc([C@H](Cc2ccccc2F)n2ccnc2)cc1`, 63. Same read-out and setting: to `COc1ccc(C[C@@H](c2ccc(OC)cc2)n2ccnc2)cc1` belongs 8; to `Cc1ccc([C@H](c2ccc([N+](=O)[O-])cc2)n2ccnc2)cc1`, 0.5. On the same count and under the same terms, to `COc1ccc([C@H](Cc2ccc([N+](=O)[O-])cc2)n2ccnc2)cc1` belongs 32; to `CCC(c1ccc(Cl)cc1)[C@@H](c1ccc(OC)cc1)n1cncn1` (some centres not stated), 29. For the molecule `O=[N+]([O-])c1ccc([C@@H](c2ccc(Cl)cc2)n2ccnc2)cc1`, the Ratio in series [1] turned out to be 1.

With `COc1ccc([C@H](Cc2ccccc2Cl)n2cncn2)cc1`, the Ratio in series [1] is recorded as 32. The same measure, in the same setting: to `COc1ccc([C@H](Cc2cccc(Cl)c2)n2ccnc2)cc1` belongs 32; to `Clc1ccc(-c2cn(Cc3ccc(Cl)cc3Cl)cc2[C@@H](c2ccccc2)n2ccnc2)cc1`, 40. Same read-out and setting: to `Fc1ccc(-c2c[nH]cc2[C@@H](c2ccccc2)n2ccnc2)cc1` belongs 1; to `CC[C@@H](c1ccc([N+](=O)[O-])cc1)[C@H](c1ccc(OC)cc1)n1ccnc1`, 7.3. The same measure, in the same setting: to `CC[C@@H](c1ccc(Cl)cc1)[C@@H](c1ccc(OC)cc1)n1cnnc1` belongs 63; to `COc1ccc([C@@H](Cc2ccc(Cl)cc2Cl)n2ccnc2)cc1`, 3.6. For `COc1ccc([C@H](Cc2ccccc2[N+](=O)[O-])n2ccnc2)cc1`, the Ratio in [1] stood at 123. `COc1ccc([C@@H]([C@@H](Cc2ccc(Cl)cc2Cl)c2ccc(Cl)cc2)n2ccnc2)cc1`: the Ratio in [1] worked out at 10.5.
